The species entered for one data set is Mus musculus. Kind of data set: Antidiabetic activity in diabetic db/db mouse assessed as time required for improved glucose disposal by oral glucose tolerance test. The format is functional. An outline of the steps: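 db/db mice, 6–8 per group, fasted ~6 h (food removed 3 h before prebleed), dosed orally at −4.5 and −0.5 h relative to oral glucose (vehicle 10% captisol). Tail-snip blood glucose was read by glucometer or analyzer; plasma insulin was measured by ELISA.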

Data set [1] is described as follows: Plasma concentration in diabetic db/db mouse at 30 mg/kg administered at 4.5 and 0.5 hrs prior to oral glucose challenge measured 20 mins post second dose.
A short description of data set [2]: Inhibition of GSK3 expressed in CHO-IR cells expressing human insulin receptor assessed as glycogen synthase activation after 30 mins by filter paper assay. It counts as cell-based, Cavia porcellus.
The nature of data set [3]: Inhibition of human GSK3 using biotin-CREB peptide substrate after 1 hr by scintillation counting method.
Data set [4] in a line: Stability in human liver microsomes assessed as half life. It counts as ADME, microsome. (In general: Microsomes from liver hold many membrane-bound enzymes, among them those of drug oxidation.)
The nature of data set [5]: Oral bioavailability in diabetic ZDF fa/fa rat at 8 mg/kg administered 4.5 and 0.5 hrs prior to oral glucose challenge. The format is ADME, organism-based. The following applies: in vivo.
In another data set the test system is Rattus norvegicus. Kind of data set: Antidiabetic activity in diabetic ZDF fa/fa rat assessed as reduction in plasma glucose AUC at 8 mg/kg administered 4.5 and 0.5 hrs prior to oral glucose challenge by oral glucose tolerance test. It counts as functional. The arrangement: scale not given: the % may be the effect or the level left. The method in brief: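 Obese 10-week-old ZDF (fa/fa) rats, n = 8/group, fasted overnight, given 8 mg/kg orally at 4.5 and 0.5 h before oral glucose challenge. Efficacy is the percent reduction in plasma glucose AUC versus untreated animals. Formulations were 15% captisol, 1% CMC or water with pH adjusted.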

Data set [6] is described as follows: Stability in rat liver microsomes assessed as half life. The format is ADME, microsome.
Data set [7] can be described thus: Stability in dog liver microsomes assessed as half life. The format is ADME, Canis lupus familiaris, microsome.
Data set [8] can be described thus: Half life in diabetic ZDF fa/fa rat at 8 mg/kg administered 4.5 and 0.5 hrs prior to oral glucose challenge. The format is ADME, organism-based. The following applies: in vivo.
Data set [9] has as its target Fibroblast growth factor receptor 1 (Homo sapiens, UniProt P11362).
Data set [10] is described as follows: Inhibition of GSK3 in Sprague-Dawley rat primary hepatocytes assessed as assessed as glycogen synthase activation after 30 mins.
The target of data set [11] is T1, Serine/threonine-protein kinase Chk1 (Homo sapiens, UniProt O14757).
T1 sequence (O14757 whole entry): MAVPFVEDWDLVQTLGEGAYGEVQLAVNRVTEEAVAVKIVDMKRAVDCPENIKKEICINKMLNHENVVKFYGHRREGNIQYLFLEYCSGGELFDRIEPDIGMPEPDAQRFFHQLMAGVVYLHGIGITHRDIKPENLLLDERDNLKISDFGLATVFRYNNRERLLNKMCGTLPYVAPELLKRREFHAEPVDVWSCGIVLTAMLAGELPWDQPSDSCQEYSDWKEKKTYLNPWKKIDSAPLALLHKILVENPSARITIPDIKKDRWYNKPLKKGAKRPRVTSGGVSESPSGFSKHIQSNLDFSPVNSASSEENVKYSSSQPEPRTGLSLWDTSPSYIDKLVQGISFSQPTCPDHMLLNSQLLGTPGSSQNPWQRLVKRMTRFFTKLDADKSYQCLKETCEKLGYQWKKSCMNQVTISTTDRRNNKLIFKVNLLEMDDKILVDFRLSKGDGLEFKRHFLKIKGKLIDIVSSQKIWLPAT
Description: Inhibition of human CHK1 using biotin-CDC25 peptide substrate after 1 hr by scintillation counting method.

Another data set has as its target Insulin receptor (Homo sapiens, UniProt P06213). Kind of data set: Inhibition of human insulin receptor tyrosine kinase after 1 hr by scintillation counting method.
The target in data set [12] is Insulin-like growth factor 1 receptor (Homo sapiens, UniProt P08069).
Data set [13] is described as follows: Inhibition of human DNA-dependent protein kinase using PI as substrate after 1 hr by scintillation counting method.
The target of data set [14] is Cyclin-dependent kinase 1 (Homo sapiens, UniProt P06493). Description: Inhibition of human CDC2 using biotin histone H1 peptide substrate after 1 hr by scintillation counting method.
The target in data set [15] is Glycogen synthase kinase-3 alpha (Homo sapiens, UniProt P49840). Kind of data set: Inhibition of human GSK3alpha using biotin-CREB peptide substrate after 1 hr by scintillation counting method.
Data set [16] deals with Mitogen-activated protein kinase 1 (Homo sapiens, UniProt P28482). Description: Inhibition of human ERK2 using myelin basic protein substrate after 1 hr by scintillation counting method.
Data set [17] deals with RAC-alpha serine/threonine-protein kinase (Homo sapiens, UniProt P31749). Description: Inhibition of human AKT1/PKB using phospho-AKT peptide substrate after 1 hr by scintillation counting method.
In data set [18] the target is Vascular endothelial growth factor receptor 2 (Homo sapiens, UniProt P35968).
Data set [19] can be described thus: Inhibition of human phosphatidylinositol (PI) 3-kinase using PI as substrate after 1 hr by scintillation counting method.
Data set [20] deals with Vascular endothelial growth factor receptor 1 (Homo sapiens, UniProt P17948).
The target in data set [21] is Glycogen synthase kinase-3 beta (Homo sapiens, UniProt P49841). Description: Inhibition of human GSK3beta using biotin-CREB peptide substrate after 1 hr by scintillation counting method.
Data set [22] has as its target Casein kinase I isoform epsilon (Homo sapiens, UniProt P49674). Description: Inhibition of human CK1epsilon using biotin peptide substrate after 1 hr by scintillation counting method.
Another data set addresses Angiopoietin-1 receptor (Homo sapiens, UniProt Q02763).

The source of these data is ChEMBL document CHEMBL4020814, “Synthesis, Binding Mode, and Antihyperglycemic Activity of Potent and Selective (5-Imidazol-2-yl-4-phenylpyrimidin-2-yl)[2-(2-pyridylamino)ethyl]amine Inhibitors of Glycogen Synthase Kinase 3” (J Med Chem, 2017).

Molecules are shown by their SMILES. Some results are limits rather than exact numbers.

Chain of Glycogen synthase kinase-3 alpha (P49840 whole entry): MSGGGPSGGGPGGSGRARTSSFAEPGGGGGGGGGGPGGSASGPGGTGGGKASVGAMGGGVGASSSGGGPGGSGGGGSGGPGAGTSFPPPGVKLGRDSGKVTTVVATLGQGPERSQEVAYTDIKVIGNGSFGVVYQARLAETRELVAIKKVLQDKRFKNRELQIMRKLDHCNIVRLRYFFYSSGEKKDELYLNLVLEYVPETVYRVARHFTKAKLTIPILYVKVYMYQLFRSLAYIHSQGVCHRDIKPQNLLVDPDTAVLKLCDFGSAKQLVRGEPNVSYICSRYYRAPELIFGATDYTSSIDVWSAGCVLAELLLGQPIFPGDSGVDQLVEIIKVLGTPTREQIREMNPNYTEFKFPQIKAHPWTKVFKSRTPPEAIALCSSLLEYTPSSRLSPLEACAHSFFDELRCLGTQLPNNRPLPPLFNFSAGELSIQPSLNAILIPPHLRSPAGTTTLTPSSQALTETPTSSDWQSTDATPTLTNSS
Chain of Fibroblast growth factor receptor 1 (P11362 whole entry): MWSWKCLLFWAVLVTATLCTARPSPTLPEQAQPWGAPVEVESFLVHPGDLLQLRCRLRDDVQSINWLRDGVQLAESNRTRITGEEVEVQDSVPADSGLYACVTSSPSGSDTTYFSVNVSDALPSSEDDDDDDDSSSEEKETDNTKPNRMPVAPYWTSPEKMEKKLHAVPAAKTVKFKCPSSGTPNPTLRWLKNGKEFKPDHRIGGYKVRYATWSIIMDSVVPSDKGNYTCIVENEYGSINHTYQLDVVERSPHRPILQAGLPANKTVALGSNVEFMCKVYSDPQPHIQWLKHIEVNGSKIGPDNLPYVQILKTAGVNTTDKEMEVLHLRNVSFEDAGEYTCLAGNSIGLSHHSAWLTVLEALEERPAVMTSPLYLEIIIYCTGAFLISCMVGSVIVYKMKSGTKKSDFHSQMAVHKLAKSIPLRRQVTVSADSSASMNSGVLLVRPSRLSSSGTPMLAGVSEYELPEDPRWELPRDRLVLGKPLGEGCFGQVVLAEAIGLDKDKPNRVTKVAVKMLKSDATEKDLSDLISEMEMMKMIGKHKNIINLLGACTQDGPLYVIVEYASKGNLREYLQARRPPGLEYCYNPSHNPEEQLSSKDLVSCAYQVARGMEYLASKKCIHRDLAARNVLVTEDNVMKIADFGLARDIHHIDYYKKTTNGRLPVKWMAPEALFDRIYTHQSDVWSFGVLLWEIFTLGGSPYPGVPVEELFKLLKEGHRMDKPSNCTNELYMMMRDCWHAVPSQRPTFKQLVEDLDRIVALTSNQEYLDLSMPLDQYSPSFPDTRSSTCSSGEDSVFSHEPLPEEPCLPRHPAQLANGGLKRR
Chain of Vascular endothelial growth factor receptor 1 (P17948 whole entry): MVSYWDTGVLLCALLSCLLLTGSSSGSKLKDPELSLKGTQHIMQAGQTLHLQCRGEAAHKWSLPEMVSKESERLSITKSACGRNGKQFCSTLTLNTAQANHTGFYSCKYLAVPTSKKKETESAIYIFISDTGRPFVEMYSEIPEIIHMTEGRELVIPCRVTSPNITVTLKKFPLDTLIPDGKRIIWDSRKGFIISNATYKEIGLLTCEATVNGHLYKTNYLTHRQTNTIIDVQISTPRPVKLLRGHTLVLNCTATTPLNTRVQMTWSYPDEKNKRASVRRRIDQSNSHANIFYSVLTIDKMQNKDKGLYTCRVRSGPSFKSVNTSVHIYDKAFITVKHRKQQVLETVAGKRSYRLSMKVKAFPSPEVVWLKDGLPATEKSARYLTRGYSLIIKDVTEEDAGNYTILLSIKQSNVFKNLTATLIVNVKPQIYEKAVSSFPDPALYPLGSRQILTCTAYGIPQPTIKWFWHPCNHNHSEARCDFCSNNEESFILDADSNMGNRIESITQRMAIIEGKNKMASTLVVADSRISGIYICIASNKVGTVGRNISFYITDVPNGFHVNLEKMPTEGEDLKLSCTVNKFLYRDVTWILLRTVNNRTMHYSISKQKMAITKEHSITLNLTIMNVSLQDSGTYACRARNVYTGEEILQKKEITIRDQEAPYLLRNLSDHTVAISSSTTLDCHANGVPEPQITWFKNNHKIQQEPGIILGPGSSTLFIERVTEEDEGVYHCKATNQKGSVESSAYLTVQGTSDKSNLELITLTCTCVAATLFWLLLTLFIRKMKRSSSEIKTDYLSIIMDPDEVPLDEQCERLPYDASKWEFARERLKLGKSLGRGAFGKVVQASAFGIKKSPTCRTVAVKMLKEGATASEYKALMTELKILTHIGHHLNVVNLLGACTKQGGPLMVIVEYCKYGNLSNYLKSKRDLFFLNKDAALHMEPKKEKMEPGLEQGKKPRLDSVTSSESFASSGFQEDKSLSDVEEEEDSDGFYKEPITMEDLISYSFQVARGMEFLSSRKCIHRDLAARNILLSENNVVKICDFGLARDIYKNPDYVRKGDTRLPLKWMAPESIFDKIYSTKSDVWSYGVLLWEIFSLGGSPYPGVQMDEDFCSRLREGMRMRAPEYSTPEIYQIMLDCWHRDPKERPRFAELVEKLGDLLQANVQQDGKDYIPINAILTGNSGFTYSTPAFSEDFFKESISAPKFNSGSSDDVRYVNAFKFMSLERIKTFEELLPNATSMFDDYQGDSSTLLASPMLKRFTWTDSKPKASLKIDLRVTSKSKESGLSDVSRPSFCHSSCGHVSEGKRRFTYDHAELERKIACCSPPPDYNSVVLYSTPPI
Chain of Angiopoietin-1 receptor (Q02763 whole entry): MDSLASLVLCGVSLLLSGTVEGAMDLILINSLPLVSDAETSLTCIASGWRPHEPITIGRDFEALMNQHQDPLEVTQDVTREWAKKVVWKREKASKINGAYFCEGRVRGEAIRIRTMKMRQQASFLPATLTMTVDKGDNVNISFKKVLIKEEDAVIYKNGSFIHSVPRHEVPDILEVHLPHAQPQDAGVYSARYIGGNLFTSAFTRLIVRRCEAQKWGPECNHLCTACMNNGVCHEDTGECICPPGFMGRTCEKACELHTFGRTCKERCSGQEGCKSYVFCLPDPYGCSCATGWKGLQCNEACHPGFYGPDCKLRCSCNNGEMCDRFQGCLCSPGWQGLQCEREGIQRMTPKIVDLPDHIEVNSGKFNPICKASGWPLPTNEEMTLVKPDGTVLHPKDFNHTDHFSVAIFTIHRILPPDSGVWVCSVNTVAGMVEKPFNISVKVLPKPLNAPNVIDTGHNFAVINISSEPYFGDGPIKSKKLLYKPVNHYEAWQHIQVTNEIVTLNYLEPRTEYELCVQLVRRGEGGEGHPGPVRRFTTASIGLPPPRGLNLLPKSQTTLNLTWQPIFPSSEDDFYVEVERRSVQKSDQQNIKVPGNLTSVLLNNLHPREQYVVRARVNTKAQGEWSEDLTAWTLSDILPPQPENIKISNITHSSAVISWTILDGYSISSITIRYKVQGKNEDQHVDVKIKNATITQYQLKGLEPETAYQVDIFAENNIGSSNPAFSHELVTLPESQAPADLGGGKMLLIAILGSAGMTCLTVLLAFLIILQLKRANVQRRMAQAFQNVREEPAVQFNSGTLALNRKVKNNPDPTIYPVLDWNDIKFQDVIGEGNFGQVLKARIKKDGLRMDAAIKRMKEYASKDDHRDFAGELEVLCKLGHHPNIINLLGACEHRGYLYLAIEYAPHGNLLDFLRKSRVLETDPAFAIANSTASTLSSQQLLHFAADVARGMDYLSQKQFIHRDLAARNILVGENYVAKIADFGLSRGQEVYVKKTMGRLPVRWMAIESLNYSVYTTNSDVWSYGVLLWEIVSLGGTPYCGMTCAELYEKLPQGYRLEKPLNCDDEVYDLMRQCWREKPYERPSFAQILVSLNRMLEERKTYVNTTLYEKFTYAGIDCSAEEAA
Chain of RAC-alpha serine/threonine-protein kinase (P31749 whole entry): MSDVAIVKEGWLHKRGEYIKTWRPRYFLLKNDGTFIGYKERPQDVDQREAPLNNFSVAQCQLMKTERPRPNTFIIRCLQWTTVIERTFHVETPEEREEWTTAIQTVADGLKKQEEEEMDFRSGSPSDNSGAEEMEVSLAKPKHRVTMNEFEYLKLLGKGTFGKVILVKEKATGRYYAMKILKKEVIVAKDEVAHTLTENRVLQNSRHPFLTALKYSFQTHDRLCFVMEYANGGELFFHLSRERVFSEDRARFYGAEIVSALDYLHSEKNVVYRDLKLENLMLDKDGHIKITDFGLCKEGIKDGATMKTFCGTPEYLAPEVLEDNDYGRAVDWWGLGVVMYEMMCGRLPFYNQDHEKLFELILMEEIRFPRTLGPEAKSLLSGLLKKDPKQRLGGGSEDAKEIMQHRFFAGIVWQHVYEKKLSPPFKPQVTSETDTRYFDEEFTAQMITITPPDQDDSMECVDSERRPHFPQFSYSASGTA
Chain of Mitogen-activated protein kinase 1 (P28482 whole entry): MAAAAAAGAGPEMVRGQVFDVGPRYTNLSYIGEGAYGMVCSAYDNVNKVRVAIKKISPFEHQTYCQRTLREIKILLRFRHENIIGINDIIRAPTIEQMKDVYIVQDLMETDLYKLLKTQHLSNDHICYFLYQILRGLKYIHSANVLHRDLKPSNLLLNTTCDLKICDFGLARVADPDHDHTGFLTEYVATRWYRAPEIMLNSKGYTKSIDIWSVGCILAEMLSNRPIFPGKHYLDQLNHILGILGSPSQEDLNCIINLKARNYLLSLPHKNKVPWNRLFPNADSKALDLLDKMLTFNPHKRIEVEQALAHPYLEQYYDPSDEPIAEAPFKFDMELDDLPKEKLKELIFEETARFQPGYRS
Chain of Casein kinase I isoform epsilon (P49674 whole entry, canonical isoform): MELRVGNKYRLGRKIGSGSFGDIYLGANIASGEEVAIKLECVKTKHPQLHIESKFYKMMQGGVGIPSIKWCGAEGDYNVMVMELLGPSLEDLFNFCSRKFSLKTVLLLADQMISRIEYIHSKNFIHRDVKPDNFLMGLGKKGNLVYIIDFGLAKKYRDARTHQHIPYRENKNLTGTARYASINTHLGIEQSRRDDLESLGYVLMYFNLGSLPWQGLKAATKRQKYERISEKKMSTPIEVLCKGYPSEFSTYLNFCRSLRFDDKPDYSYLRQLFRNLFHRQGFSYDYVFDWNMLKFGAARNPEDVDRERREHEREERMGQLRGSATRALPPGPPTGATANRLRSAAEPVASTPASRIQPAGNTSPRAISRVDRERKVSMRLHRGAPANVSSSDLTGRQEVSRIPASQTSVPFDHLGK

As for `Cc1c(C)c2c(c(C)c1O)CCC(C)(COc1ccc(CC3SC(=O)NC3=O)cc1)O2` (stereo not given) [TROGLITAZONE], in the data set listed under Mus musculus, the Time result was “<=2 weeks”.
As to `CN(C)C(=N)NC(=N)N` [METFORMIN], the Time result in the data set filed under Mus musculus is recorded as “<=2 weeks”.
For orientation: EC50 means the concentration giving half of the maximal effect. What is called IC50 is the point on the concentration scale where inhibition reaches its midpoint. On to `N#Cc1ccc(-c2nc(NCCNc3ccc([N+](=O)[O-])cn3)ncc2-n2ccnc2)cc1`, for which the concentration at 20 min in data set [1] (plasma) stood at 5000 ng/mL. Moreover, in [2], the EC50 worked out at 1300 nM. Moreover, in data set [3], the IC50 was found to be 11 nM.
For orientation: half-life means the time needed for the level to fall by half in the phase considered. Turning to `N#Cc1ccc(NCCNc2ncc(-c3ncc[nH]3)c(-c3ccc(Cl)cc3Cl)n2)nc1`, the half-life is 33 min in [4], above 30 min in data set [6], above 30 min in [7] and 52 min in data set [8]. The molecule also came in with a concentration at 20 min in [1] (plasma) of 29000 ng/mL. The bioavailability in data set [5] came out at 21%. In addition, the Activity in the data set with Rattus norvegicus is listed as 18%. The EC50 in data set [2] turned out to be 510 nM. In addition, the midpoint of inhibition in data set [3], the IC50, lay at 4 nM.
On to `CN1CCN(c2cnc(NCCNc3ccc([N+](=O)[O-])c(N)n3)nc2-c2ccc(Cl)cc2Cl)CC1`, for which the concentration at 20 min in data set [1] (plasma) came to 3000 ng/mL. The EC50 in [2] came to 50 nM. The same molecule yielded an IC50 in [3] of 6 nM.
On to `Nc1nc(NCCNc2ncc(-n3ccnc3)c(-c3ccc(Cl)cc3Cl)n2)ccc1[N+](=O)[O-]`, for which the IC50 in [9] is above 1000 nM; in [11], above 10000 nM; at Insulin receptor, above 2000 nM; in data set [12], above 2000 nM; in data set [13], above 10000 nM; in [14], 4000 nM. In addition, the IC50 was 7 nM in [15]; above 10000 nM in [16]; above 5000 nM in data set [17]; above 2000 nM in data set [18]; above 5000 nM in data set [19]; above 5000 nM in data set [20]. The IC50 is 0.6 nM in data set [21], above 5000 nM in [22], 1 nM in data set [3] and above 5000 nM at Angiopoietin-1 receptor. The EC50 turned out to be 100 nM in [10] and 80 nM in data set [2]. Further, the concentration at 20 min in [1] (in vivo) is 7000 ng/mL.
`N#Cc1ccc(NCCNc2ncc(-n3ccnc3)c(-c3ccc(Cl)cc3Cl)n2)nc1` displayed a concentration at 20 min in [1] (plasma) of 13000 ng/mL. The EC50 in [2] amounted to 790 nM. In data set [3], the midpoint of inhibition, the IC50, lay at 25 nM.
Turning to `O=[N+]([O-])c1ccc(NCCNc2ncc(-c3ncc[nH]3)c(-c3ccc(Cl)cc3Cl)n2)nc1`, the concentration at 20 min in [1] (plasma) was found to be 97000 ng/mL. In data set [5], this molecule returned a bioavailability of 33%. Besides, the Activity in the data set with Rattus norvegicus is recorded as 29%. The results for the half-life in data set [6], in [7] and in data set [8] were above 30 min, above 30 min and 143 min, respectively. Also, in data set [2], the EC50 was 370 nM. Moreover, the IC50 in [3] is 4 nM.
In the case of `Nc1nc(NCCNc2ncc(N3CCOCC3)c(-c3ccc(Cl)cc3Cl)n2)ccc1[N+](=O)[O-]`, in data set [1] (plasma), the concentration at 20 min stood at 1000 ng/mL. The EC50 in data set [2] came to 70 nM. In addition, in data set [3], the IC50 came to 7 nM.
As to `Nc1nc(NCCNc2ncc(-c3ncc[nH]3)c(-c3ccc(Cl)cc3Br)n2)ccc1[N+](=O)[O-]`, the concentration at 20 min in data set [1] (plasma) turned out to be 13000 ng/mL. In addition, the half-life in [6] and in data set [7] was above 30 min in each case. Also, in data set [2], the EC50 is 260 nM. In addition, in [3], the IC50 is 6 nM.
In the case of `Cc1c[nH]c(-c2cnc(NCCNc3ccc([N+](=O)[O-])cn3)nc2-c2ccc(Cl)cc2Cl)n1`, in data set [1] (plasma), the concentration at 20 min turned out to be 19000 ng/mL. The EC50 in data set [2] came out at 290 nM. Moreover, half-maximal inhibition in data set [3] (IC50) required 8 nM.
Take `Cc1c[nH]c(-c2cnc(NCCNc3ccc([N+](=O)[O-])c(N)n3)nc2-c2ccc(Cl)cc2Cl)n1`: in data set [1] (plasma), the concentration at 20 min worked out at 10000 ng/mL. The bioavailability in data set [5] came out at 7%. For the same molecule, the Activity in the data set with Rattus norvegicus came to 24%. In [8], this molecule registered a half-life of 58 min. Further, the EC50 in [2] was 120 nM. In addition, it took 2 nM to reach half-maximal inhibition in data set [3] (IC50).
On to `N#Cc1ccc(-c2nc(NCCNc3ccc([N+](=O)[O-])cn3)ncc2-c2ncc[nH]2)cc1`, for which the concentration at 20 min in data set [1] (plasma) is 1000 ng/mL. The EC50 in [2] was determined as 5000 nM. This molecule also returned an IC50 in data set [3] of 19 nM.
Turning to `CN1CCN(c2cnc(NCCNc3ccc([N+](=O)[O-])c(N)n3)nc2-c2ccc(Cl)cc2Cl)C(=O)C1`, in data set [1] (plasma), the concentration at 20 min worked out at 4000 ng/mL. Further, in data set [2], the EC50 is 30 nM. Besides, in data set [3], the IC50 is 4 nM.
